This is an account of results in ChEMBL document CHEMBL1138800, “Synthesis and biological evaluation of novel N6-[4-(substituted)sulfonamidophenylcarbamoyl]adenosine-5'-uronamides as A3 adenosine receptor agonists” (J Med Chem, 2004).

SMILES strings stand for the structures. pIC50, pKi: −log10 of the molar value.

The target of assay [1] is T1, Adenosine receptor A2a (Homo sapiens, UniProt P29274). As to the kind of experiment: Inhibition of [3H]CGS-21680 binding to Adenosine A2A receptor expressed in CHO cells. Type of assay: cell-based. More on the design: concentration or dose not given beside the values. The following applies: concentration not given here.
The target of assay [2] is T1, Adenosine receptor A2a. As to the kind of experiment: Displacement of [3H]CGS-21680 binding to Adenosine A2 receptor expressed in CHO cells. The class given is cell-based. (Displacement assays read how much labelled ligand stays bound in the presence of the test substance.)
The target of assay [3] is Adenosine receptors; A1 & A3 (Homo sapiens) (UniProt P30542+P0DMS8). As to the kind of experiment: Ratio of binding affinity for Adenosine A1 and Adenosine A3 receptors. Type of assay: protein assay.
The target in a further assay is T2, Adenosine receptor A1 (Homo sapiens, UniProt P30542).
T2 sequence (P30542 whole entry): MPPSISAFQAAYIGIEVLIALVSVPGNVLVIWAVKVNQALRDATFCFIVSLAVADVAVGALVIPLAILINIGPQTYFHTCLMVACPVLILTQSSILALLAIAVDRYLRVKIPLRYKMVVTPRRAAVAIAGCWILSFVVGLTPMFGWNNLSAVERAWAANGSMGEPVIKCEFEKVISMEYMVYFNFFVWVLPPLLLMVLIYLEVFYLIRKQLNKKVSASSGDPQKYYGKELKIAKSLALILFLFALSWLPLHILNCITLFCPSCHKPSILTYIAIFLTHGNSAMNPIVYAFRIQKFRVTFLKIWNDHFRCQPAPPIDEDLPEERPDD
In words: Displacement of [3H]CHA binding to Adenosine A1 receptor expressed in CHO cells. The class given is cell-based. The essentials: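 Human A1-transfected CHO membranes (adenosine deaminase-treated), 50 µg protein, incubated 120 min at 25 °C in 50 mM Tris HCl pH 7.4 with 1 nM [3H]-CHA and 6-8 agonist concentrations; nonspecific binding with 10 µM CHA. Filtration through GF/B filters, scintillation counting; Ki from IC50 via Cheng-Prusoff; geometric mean with confidence limits.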

The target in assay [4] is T3, Adenosine receptor A3 (Homo sapiens, UniProt P0DMS8).
T3 sequence (P0DMS8 whole entry): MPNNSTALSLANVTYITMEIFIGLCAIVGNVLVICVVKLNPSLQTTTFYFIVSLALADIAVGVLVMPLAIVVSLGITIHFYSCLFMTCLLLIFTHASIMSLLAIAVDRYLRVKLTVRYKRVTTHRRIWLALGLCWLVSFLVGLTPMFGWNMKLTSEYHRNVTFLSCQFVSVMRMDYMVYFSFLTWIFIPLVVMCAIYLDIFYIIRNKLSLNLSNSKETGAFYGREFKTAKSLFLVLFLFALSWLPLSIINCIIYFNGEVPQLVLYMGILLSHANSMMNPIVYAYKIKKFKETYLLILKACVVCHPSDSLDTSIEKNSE
In words: Displacement of [125I]AB-MECA binding to Adenosine A3 receptor expressed in CHO cells. The class given is cell-based.

Assay [5] deals with T3, Adenosine receptor A3. As to the kind of experiment: Inhibition of (10 uM) forskolin-mediated cAMP production in CHO cells expressing human Adenosine A3 receptor. The class given is functional, cell-based. On the technique in general: Changes in cAMP serve as a functional read-out for many G protein-coupled receptors.
Assay [6] concerns the target Adenosine receptors; A2a & A3 (Homo sapiens) (UniProt P0DMS8+P29274). As to the kind of experiment: Ratio of binding affinity for Adenosine A2A and Adenosine A3 receptors. The class given is protein assay. The essentials:
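Ki ratio of two competition binding assays on adenosine deaminase-treated membranes of CHO cells expressing human receptors (50 µg protein). […] A3: 1 nM [125I]-AB-MECA, 120 min, 4 °C, duplicates. Filtration read-out; Ki by Cheng-Prusoff.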

For orientation: inhibition means the change of the read-out against control, counted positive when it falls. What is called pKi is the negative decadic logarithm of the Ki, by convention in mol/L. By pIC50 is commonly meant −log10 of the IC50, conventionally taken in molar units.

T1 sequence (P29274 whole entry): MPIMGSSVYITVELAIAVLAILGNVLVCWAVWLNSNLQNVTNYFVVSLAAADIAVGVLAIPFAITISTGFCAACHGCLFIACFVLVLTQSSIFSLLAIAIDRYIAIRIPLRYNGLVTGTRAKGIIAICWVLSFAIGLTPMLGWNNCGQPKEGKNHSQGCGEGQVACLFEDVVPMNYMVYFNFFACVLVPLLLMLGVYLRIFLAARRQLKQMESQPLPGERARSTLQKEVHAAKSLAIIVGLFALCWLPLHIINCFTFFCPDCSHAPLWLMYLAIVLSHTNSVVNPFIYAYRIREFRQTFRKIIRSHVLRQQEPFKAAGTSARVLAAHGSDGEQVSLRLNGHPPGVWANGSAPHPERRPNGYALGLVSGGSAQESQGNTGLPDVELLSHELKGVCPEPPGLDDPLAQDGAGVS
Chain of Adenosine receptors; A2a & A3 (Homo sapiens) (P29274 whole entry, looked up, one chain of several): as the sequence (P29274 whole entry) above

`CCNC(=O)[C@H]1OC(n2cnc3c(NC(=O)Nc4ccc(S(=O)(=O)NC(C)(C)C)cc4)ncnc32)C(O)C1O` (single isomer, unassigned) came in with an inhibition on Adenosine receptor A2a [1] of 32%. Besides, the values for the pKi on Adenosine receptor A2a [2], at Adenosine receptor A1 and on Adenosine receptor A3 [4] were under 6.00, 6.60 and 7.70, respectively. For the same molecule, the Ratio in assay [3] was 12.5.

Turning to `CCNC(=O)[C@H]1OC(n2cnc3c(NC(=O)Nc4ccc(S(=O)(=O)NC56CC7CC(CC(C7)C5)C6)cc4)ncnc32)C(O)C1O` (single isomer, unassigned), at Adenosine receptor A2a [1], the inhibition turned out to be 31%. Besides, the results for the negative-log Ki (pKi) at Adenosine receptor A2a [2], at Adenosine receptor A1 and on Adenosine receptor A3 [4] were under 6.00, 6.62 and 7.46, respectively. For the same molecule, in assay [3], the Ratio was 7.5.

Regarding `CCNC(=O)[C@H]1OC(n2cnc3c(NC(=O)Nc4ccc(S(=O)(=O)N(CCCl)CCCl)cc4)ncnc32)C(O)C1O` (single isomer, unassigned), on Adenosine receptor A2a [1], the inhibition came to 27%. Besides, the pKi at Adenosine receptor A2a [2] was under 6.00; at Adenosine receptor A1, 6.14; on Adenosine receptor A3 [4], 7.64. Also, the Ratio in assay [3] worked out at 31.7.

Regarding `CCNC(=O)[C@H]1OC(n2cnc3c(NC(=O)Nc4ccc(S(=O)(=O)N(C)C(C)C)cc4)ncnc32)C(O)C1O` (single isomer, unassigned), the inhibition at Adenosine receptor A2a [1] is 13%.

`CCNC(=O)[C@H]1OC(n2cnc3c(NC(=O)Nc4ccc(S(=O)(=O)NC5CCCC5)cc4)ncnc32)C(O)C1O` (single isomer, unassigned): on Adenosine receptor A2a [1], the inhibition stood at 19%. Also, the pKi on Adenosine receptor A2a [2] is under 6.00; on Adenosine receptor A1 it was 6.38; on Adenosine receptor A3 [4], 7.62. Further, in assay [3], the Ratio worked out at 17.3.

On Adenosine receptor A2a [1], `CCCNS(=O)(=O)c1ccc(NC(=O)Nc2ncnc3c2ncn3C2O[C@H](C(=O)NCC)C(O)C2O)cc1` (single isomer, unassigned) returned an inhibition of 31%. Moreover, the pKi at Adenosine receptor A2a [2] was under 6.00; on Adenosine receptor A1, 6.54; at Adenosine receptor A3 [4], 7.60. Besides, the Ratio in assay [3] is 11.6.

`CCNC(=O)[C@H]1OC(n2cnc3c(NC(=O)Nc4ccc(S(=O)(=O)N5CCCC5)cc4)ncnc32)C(O)C1O` (single isomer, unassigned) displayed an inhibition on Adenosine receptor A2a [1] of 23%. In addition, the results for the pKi at Adenosine receptor A2a [2] and at Adenosine receptor A3 [4] were under 6.00 and 7.66, respectively.

For `CCNC(=O)[C@H]1OC(n2cnc3c(NC(=O)Nc4ccc(S(=O)(=O)NCc5ccccc5)cc4)ncnc32)C(O)C1O` (single isomer, unassigned), the inhibition on Adenosine receptor A2a [1] stood at 30%. For the same molecule, the pKi on Adenosine receptor A2a [2] is under 6.00; on Adenosine receptor A1 it was 6.52.

On to `CCNC(=O)[C@H]1OC(n2cnc3c(NC(=O)Nc4ccc(S(=O)(=O)NCC)cc4)ncnc32)C(O)C1O` (single isomer, unassigned), for which, at Adenosine receptor A2a [1], the inhibition worked out at 34%. For the same molecule, the pKi was under 6.00 at Adenosine receptor A2a [2], 6.60 at Adenosine receptor A1 and 7.64 on Adenosine receptor A3 [4]. In addition, the Ratio in assay [3] amounted to 10.9.

For `CCNC(=O)[C@H]1OC(n2cnc3c(NC(=O)Nc4ccc(S(=O)(=O)Nc5ccc(OC)cc5)cc4)ncnc32)C(O)C1O` (single isomer, unassigned), the inhibition on Adenosine receptor A2a [1] worked out at 34%. Moreover, the pKi at Adenosine receptor A2a [2] is under 6.00; at Adenosine receptor A1, 6.55.

In turn, `C=CCN(C)S(=O)(=O)c1ccc(NC(=O)Nc2ncnc3c2ncn3C2O[C@H](C(=O)NCC)C(O)C2O)cc1` (single isomer, unassigned) had a pIC50 at Adenosine receptor A3 [5] of 7.38. The same molecule registered an inhibition at Adenosine receptor A2a [1] of 10%. Further, the pKi on Adenosine receptor A2a [2] is under 6.00; at Adenosine receptor A3 [4], 8.00.

Take `CCCCCNS(=O)(=O)c1ccc(NC(=O)Nc2ncnc3c2ncn3C2O[C@H](C(=O)NCC)C(O)C2O)cc1` (single isomer, unassigned): the inhibition at Adenosine receptor A2a [1] was 32%. Moreover, the pKi on Adenosine receptor A2a [2] was under 6.00; at Adenosine receptor A1, 6.35; at Adenosine receptor A3 [4], 7.10. Moreover, in assay [3], the Ratio turned out to be 5.56.

On Adenosine receptor A3 [5], `CCNC(=O)[C@H]1O[C@@H](n2cnc3c(NC(=O)Nc4ccc(S(N)(=O)=O)cc4)ncnc32)C(O)C1O` (single isomer, unassigned) had a pIC50 of 7.09. Also, the pKi on Adenosine receptor A2a [2] is 7.02; on Adenosine receptor A1 it was 7.52; on Adenosine receptor A3 [4] it was 7.83. The Ratio in assay [3] stood at 2.03; in assay [6], 6.43.

For the molecule `CCNC(=O)[C@H]1OC(n2cnc3c(NC(=O)Nc4ccc(S(=O)(=O)N5CCOCC5)cc4)ncnc32)C(O)C1O` (single isomer, unassigned), at Adenosine receptor A2a [1], the inhibition stood at 20%. In addition, the results for the pKi at Adenosine receptor A2a [2], on Adenosine receptor A1 and at Adenosine receptor A3 [4] were under 6.00, 6.14 and 7.70, respectively. The Ratio in assay [3] is 36.2.

With `CCNC(=O)[C@H]1OC(n2cnc3c(NC(=O)Nc4ccc(S(=O)(=O)N5CC=CC5)cc4)ncnc32)C(O)C1O` (single isomer, unassigned), the inhibition at Adenosine receptor A2a [1] was 17%. Further, the pKi is under 6.00 on Adenosine receptor A2a [2], 6.60 on Adenosine receptor A1 and 7.72 at Adenosine receptor A3 [4]. Further, the Ratio in assay [3] amounted to 13.2.

For `C=CCN(CC=C)S(=O)(=O)c1ccc(NC(=O)Nc2ncnc3c2ncn3C2O[C@H](C(=O)NCC)C(O)C2O)cc1` (single isomer, unassigned), the pIC50 against Adenosine receptor A3 [5] is 7.19. On Adenosine receptor A2a [1], this molecule yielded an inhibition of 15%. Besides, the values for the pKi on Adenosine receptor A2a [2], at Adenosine receptor A1 and at Adenosine receptor A3 [4] were under 6.00, 6.42 and 8.00, respectively. Moreover, the Ratio in assay [3] worked out at 38.

In the case of `CCCN(CCC)S(=O)(=O)c1ccc(NC(=O)Nc2ncnc3c2ncn3C2O[C@H](C(=O)NCC)C(O)C2O)cc1` (single isomer, unassigned), the inhibition on Adenosine receptor A2a [1] came to 15%. For the same molecule, the pKi on Adenosine receptor A2a [2] is under 6.00; at Adenosine receptor A1, 6.46; at Adenosine receptor A3 [4], 7.85. Moreover, the Ratio in assay [3] stood at 25.

In the case of `CCNC(=O)[C@H]1OC(n2cnc3c(NC(=O)Nc4ccc(S(=O)(=O)NC5CCCCC5)cc4)ncnc32)C(O)C1O` (single isomer, unassigned), at Adenosine receptor A2a [1], the inhibition came out at 25%. Besides, the figures for the pKi on Adenosine receptor A2a [2] and at Adenosine receptor A1 were under 6.00 and 6.46, respectively.

At Adenosine receptor A2a [1], `CCNC(=O)[C@H]1OC(n2cnc3c(NC(=O)Nc4ccc(S(=O)(=O)N(C)C)cc4)ncnc32)C(O)C1O` (single isomer, unassigned) displayed an inhibition of 21%. The pKi on Adenosine receptor A2a [2] is under 6.00; at Adenosine receptor A1, 6.55.

Consider `CCNC(=O)[C@H]1OC(n2cnc3c(NC(=O)Nc4ccc(S(=O)(=O)N(CC)CC)cc4)ncnc32)C(O)C1O` (single isomer, unassigned), for which the inhibition on Adenosine receptor A2a [1] came out at 28%. In addition, the pKi at Adenosine receptor A2a [2] is under 6.00.

At Adenosine receptor A2a [1], `CCNC(=O)[C@H]1OC(n2cnc3c(NC(=O)Nc4ccc(S(=O)(=O)N5CCCCC5)cc4)ncnc32)C(O)C1O` (single isomer, unassigned) showed an inhibition of 15%. At Adenosine receptor A2a [2], this molecule had a negative logarithm of the Ki (pKi) of under 6.00.
